Assay results published in PubChem BioAssay.
Active and inactive are the calls of the source. Cut-off read from the data, not from the text of the source, unless noted: active = inhibition above about 30%; inactive = the rest.

What was measured:
[1] = reducers of endogenous Her2 protein level, primary screen, SKBR3 breast tumor cells, AlphaScreen, ATP viability (AID 461;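 active = Her2 level under about 52% in both replicate screens, with viability over 70% of control, limit read from the data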;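 for Her2 level: lower value means less Her2 protein in the cells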;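 for viability: percent of carrier control wells set as 100% viability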); details: 18-24 h, measured here: SKBR3 viability, ATP luminescence, at 10 µM
[2] = biological target: Receptor tyrosine-protein kinase erbB-2 (Homo sapiens) (UniProt P04626); experiment: as above; details: 18-24 h, at 10 µM, stronger effect = lower value
Receptor tyrosine-protein kinase erbB-2 (Homo sapiens), sequence (P04626 whole entry, looked up): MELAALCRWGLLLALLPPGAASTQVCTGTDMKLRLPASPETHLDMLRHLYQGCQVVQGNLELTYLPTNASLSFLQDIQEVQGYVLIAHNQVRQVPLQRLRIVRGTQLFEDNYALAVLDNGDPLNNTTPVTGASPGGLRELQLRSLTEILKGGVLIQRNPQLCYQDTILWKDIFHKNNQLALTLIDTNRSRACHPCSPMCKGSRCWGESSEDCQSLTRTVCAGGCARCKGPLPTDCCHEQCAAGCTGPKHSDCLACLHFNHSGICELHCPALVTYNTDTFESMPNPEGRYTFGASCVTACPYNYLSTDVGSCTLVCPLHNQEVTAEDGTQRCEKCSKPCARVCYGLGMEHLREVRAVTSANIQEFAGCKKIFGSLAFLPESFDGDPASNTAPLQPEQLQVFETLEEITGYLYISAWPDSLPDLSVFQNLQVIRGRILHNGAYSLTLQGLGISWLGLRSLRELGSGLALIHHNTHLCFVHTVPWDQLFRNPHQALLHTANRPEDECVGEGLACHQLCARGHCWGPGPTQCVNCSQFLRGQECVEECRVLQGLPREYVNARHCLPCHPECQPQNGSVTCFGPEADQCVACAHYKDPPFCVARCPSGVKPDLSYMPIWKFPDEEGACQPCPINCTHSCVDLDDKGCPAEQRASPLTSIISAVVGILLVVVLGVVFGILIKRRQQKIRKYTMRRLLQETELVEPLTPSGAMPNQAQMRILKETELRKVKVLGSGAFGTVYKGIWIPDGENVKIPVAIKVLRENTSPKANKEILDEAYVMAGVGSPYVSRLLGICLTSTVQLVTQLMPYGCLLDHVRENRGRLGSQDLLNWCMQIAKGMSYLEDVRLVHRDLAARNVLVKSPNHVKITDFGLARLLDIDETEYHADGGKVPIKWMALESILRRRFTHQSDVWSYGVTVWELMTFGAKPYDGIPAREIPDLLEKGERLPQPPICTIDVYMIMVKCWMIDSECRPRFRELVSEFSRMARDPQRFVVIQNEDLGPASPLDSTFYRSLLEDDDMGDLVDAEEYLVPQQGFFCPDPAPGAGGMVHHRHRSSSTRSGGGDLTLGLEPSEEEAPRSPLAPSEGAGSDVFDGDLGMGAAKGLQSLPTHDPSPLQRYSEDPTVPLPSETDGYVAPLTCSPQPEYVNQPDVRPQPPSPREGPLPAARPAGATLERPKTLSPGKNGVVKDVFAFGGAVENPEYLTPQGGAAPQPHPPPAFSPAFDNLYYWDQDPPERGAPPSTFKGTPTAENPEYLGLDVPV

[3] = SK-BR-3 cell growth inhibitors, pilot screen, 24 h, human (AID 572;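 active = viability at or below 10% of carrier control in both of two separate runs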;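 note: compound exposure lasted between 18 and 24 h rather than exactly 24 h; 100% = carrier-treated control wells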); details: SK-BR-3 viability, CellTiter-Glo luminescence, at 10 µM, stronger effect = lower value
[4] = HUVEC growth inhibition – cell-based, human, primary screen (AID 575;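 active = viability at or below 30% in both replicate assays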;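 note: 100% = median of untreated cell wells with 0.1% DMSO on each plate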); details: HUVEC proliferation, CellTiter-Glo luminescence, 72 h; at 10 µM; stronger effect = lower value
In short: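 Test system: HUVEC primary cells. Quantity: 1250 endothelial cells in each well. Dosing: single-point 10 µM, DMSO 0.1% final. Incubation: 72 h treatment at 37 °C. Measured by: CTG luminescence. Control set: DMSO cell controls and MePR drug controls. Plate: collagen-coated 384-well format.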

[5] = reversal of MRP1-mediated doxorubicin resistance, pilot screen, H69AR cells, doxorubicin co-treatment (AID 601;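 active = viability loss from added drug above about 55%, and viability with drug at most 40%, in both replicates, limit read from the data, passing the limit was not always enough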); details: CellTiter-Glo, 72 h, at 10 µM; for differential viability (reversal): stronger effect = higher value
[6] = 384-well plate pilot, post-Golgi transport modulator project, inhibition of yeast transport mutant growth (AID 636; in the data active = inhibition above about 31%); details: absorbance 615 nm, about 18 h, stronger effect = higher value
[7] = growth suppression of yeast trafficking mutant, preliminary HTS, modulators of trafficking downstream of Golgi apparatus project, 1536-format plate, OD 615 nm (AID 637); details: yeast transport mutant growth, absorbance 615 nm, 18 h; stronger effect = higher value
[8] = H69AR cells + 2 uM doxorubicin, measured here: viability with 2 uM doxorubicin, stronger effect = lower value
[9] = H69AR cells, compound alone cytotoxicity

## Cc1cccc(N2CCN(C(=O)c3ccc(NS(=O)(=O)c4c(C)noc4C)cc3)CC2)c1C
[1]
  viability: 98%
[2]
  Her2 level: 106% (inactive)
[3]
  viability: 98% (inactive)
[4]
  viability: 68.2% (inactive)
[5]; H69AR cells + 2 uM doxorubicin
  differential viability (reversal): 13.6% (inactive)
[5]; [8]
  viability: 46.2%
[5]; [9]
  viability: 59.8%
[6]
  inhibition: -3.68% (inactive)
[7]
  inhibition: 2% (inactive)

## COc1ccc(Br)cc1C1N2CC3(C)CN1CC(C)(C2)C3=O (stereo not drawn)
[1]
  viability: 114%
[2]
  Her2 level: 89.5% (inactive)
[3]
  viability: 114% (inactive)
[4]
  viability: 97.1% (inactive)
[5]; H69AR cells + 2 uM doxorubicin
  differential viability (reversal): -33% (inactive)
[5]; [8]
  viability: 87.3%
[5]; [9]
  viability: 54.3%
[6]
  inhibition: -5.97% (inactive)
[7]
  inhibition: -3.61% (inactive)

## CCOC(=O)c1c(NC(=O)Cn2c(C)nc3ccccc32)sc2c1CCC2
[1]
  viability: 107%
[2]
  Her2 level: 107% (inactive)
[3]
  viability: 107% (inactive)
[4]
  viability: 63% (inactive)
[5]; H69AR cells + 2 uM doxorubicin
  differential viability (reversal): 3.14% (inactive)
[5]; [8]
  viability: 54.7%
[5]; [9]
  viability: 57.8%
[6]
  inhibition: -4.53% (inactive)
[7]
  inhibition: -0.97% (inactive)

## Cc1csc2ncc(C(=O)Nc3ccccc3Cl)c(=O)n12
[1]
  viability: 87.5%
[2]
  Her2 level: 86% (inactive)
[3]
  viability: 87.5% (inactive)
[4]
  viability: 66.8% (inactive)
[5]; H69AR cells + 2 uM doxorubicin
  differential viability (reversal): 3.82% (inactive)
[5]; [8]
  viability: 44.5%
[5]; [9]
  viability: 48.3%
[6]
  inhibition: -4.13% (inactive)
[7]
  inhibition: 4.5% (inactive)

## CCn1c(CNc2ccc(OC)cc2)nnc1SCC(=O)c1ccc(OC)cc1
[1]
  viability: 110%
[2]
  Her2 level: 91% (inactive)
[3]
  viability: 110% (inactive)
[4]
  viability: 68.8% (inactive)
[5]; H69AR cells + 2 uM doxorubicin
  differential viability (reversal): -14.7% (inactive)
[5]; [8]
  viability: 65.5%
[5]; [9]
  viability: 50.8%
[6]
  inhibition: -3.64% (inactive)
[7]
  inhibition: 0.33% (inactive)

## C/C(Cl)=C/Cn1c(SCc2ccc(Cl)cc2)nc2c1c(=O)[nH]c(=O)n2C
[1]
  viability: 102%
[2]
  Her2 level: 110% (inactive)
[3]
  viability: 102% (inactive)
[4]
  viability: 78.8% (inactive)
[5]; H69AR cells + 2 uM doxorubicin
  differential viability (reversal): -6.12% (inactive)
[5]; [8]
  viability: 60.4%
[5]; [9]
  viability: 54.3%
[6]
  inhibition: -1.33% (inactive)
[7]
  inhibition: -7.1% (inactive)

## CCOC(=O)c1sc2nc(SCC(=O)NCc3ccco3)n(Cc3ccccc3)c(=O)c2c1C
[1]
  viability: 90.5%
[2]
  Her2 level: 84% (inactive)
[3]
  viability: 90.5% (inactive)
[4]
  viability: 82% (inactive)
[5]; H69AR cells + 2 uM doxorubicin
  differential viability (reversal): 13% (inactive)
[5]; [8]
  viability: 33%
[5]; [9]
  viability: 46%
[6]
  inhibition: -5.68% (inactive)
[7]
  inhibition: 0.98% (inactive)

## O=C(CSc1nnc2scc(-c3ccccc3)n12)Nc1nsc(-c2ccccc2)n1
[1]
  viability: 82.5%
[2]
  Her2 level: 78% (inactive)
[3]
  viability: 82.5% (inactive)
[4]
  viability: 70.3% (inactive)
[5]; H69AR cells + 2 uM doxorubicin
  differential viability (reversal): -14.1% (inactive)
[5]; [8]
  viability: 75.2%
[5]; [9]
  viability: 61.1%
[6]
  inhibition: -6.53% (inactive)
[7]
  inhibition: 0.48% (inactive)

## CC(C)C(=O)Nc1ccc(C(=O)NCc2cccnc2)cc1
[1]
  viability: 107%
[2]
  Her2 level: 108% (inactive)
[3]
  viability: 107% (inactive)
[4]
  viability: 118% (inactive)
[5]; H69AR cells + 2 uM doxorubicin
  differential viability (reversal): -61.7% (inactive)
[5]; [8]
  viability: 72.5%
[5]; [9]
  viability: 10.8%
[6]
  inhibition: 4.42% (inactive)
[7]
  inhibition: -7.14% (inactive)

## Cc1cc(C)c2c(n1)nn1c(N3CCN(c4ccccc4C)CC3)cc(C)nc21
[1]
  viability: 73.5%
[2]
  Her2 level: 95.5% (inactive)
[3]
  viability: 73.5% (inactive)
[4]
  viability: 92.4% (inactive)
[5]; H69AR cells + 2 uM doxorubicin
  differential viability (reversal): -0.53% (inactive)
[5]; [8]
  viability: 73.6%
[5]; [9]
  viability: 73.1%
[6]
  inhibition: 1.18% (inactive)
[7]
  inhibition: 6.73% (inactive)

## CCCc1nc2ccccc2c(=O)n1NC(=O)c1c(O)c2cccc3c2n(c1=O)CCC3
[1]
  viability: 113%
[2]
  Her2 level: 87.5% (inactive)
[3]
  viability: 113% (inactive)
[4]
  viability: 83.5% (inactive)
[5]; H69AR cells + 2 uM doxorubicin
  differential viability (reversal): -6.06% (inactive)
[5]; [8]
  viability: 72.1%
[5]; [9]
  viability: 66%
[6]
  inhibition: -5.2% (inactive)
[7]
  inhibition: 14.1% (inactive)

## CCOC(=O)c1sc2nc(N3CCCC3)c3c(c2c1N)CC(C)(C)OC3
[1]
  viability: 75.5%
[2]
  Her2 level: 80.5% (inactive)
[3]
  viability: 75.5% (inactive)
[4]
  viability: 58.8% (inactive)
[5]; H69AR cells + 2 uM doxorubicin
  differential viability (reversal): -12.8% (inactive)
[5]; [8]
  viability: 65.9%
[5]; [9]
  viability: 53.1%
[6]
  inhibition: -7.92% (inactive)
[7]
  inhibition: -9.83% (inactive)

## CCOc1ccc2nc(NC(=O)C3CCCN(S(=O)(=O)c4c(C)noc4C)C3)sc2c1 (stereo not drawn)
[1]
  viability: 124%
[2]
  Her2 level: 74% (inactive)
[3]
  viability: 124% (inactive)
[4]
  viability: 49.7% (inactive)
[5]; H69AR cells + 2 uM doxorubicin
  differential viability (reversal): -23.4% (inactive)
[5]; [8]
  viability: 71.2%
[5]; [9]
  viability: 47.9%
[6]
  inhibition: 6.28% (inactive)
[7]
  inhibition: 7.5% (inactive)

## C=C(c1ccc(O)cc1)c1ccc(O)cc1
[1]
  viability: 105%
[2]
  Her2 level: 93% (inactive)
[3]
  viability: 105% (inactive)
[4]
  viability: 70.8% (inactive)
[5]; H69AR cells + 2 uM doxorubicin
  differential viability (reversal): -42.8% (inactive)
[5]; [8]
  viability: 87.9%
[5]; [9]
  viability: 45%
[6]
  inhibition: -5.92% (inactive)
[7]
  inhibition: -2.54% (inactive)

## Cc1ccc(S(=O)(=O)c2cc3c(=O)n4ccccc4nc3n(CC3CCCO3)c2=N)cc1C (stereo not drawn)
[1]
  viability: 83%
[2]
  Her2 level: 77.5% (inactive)
[3]
  viability: 83% (inactive)
[4]
  viability: 69.9% (inactive)
[5]; H69AR cells + 2 uM doxorubicin
  differential viability (reversal): 2.4% (inactive)
[5]; [8]
  viability: 53.5%
[5]; [9]
  viability: 55.9%
[6]
  inhibition: -4.86% (inactive)
[7]
  inhibition: 2.95% (inactive)

## CSc1nc(N)nc(SCCS(=O)(=O)c2ccc(Cl)cc2)c1C#N
[1]
  viability: 90.5%
[2]
  Her2 level: 68% (inactive)
[3]
  viability: 90.5% (inactive)
[4]
  viability: 56.6% (inactive)
[5]; H69AR cells + 2 uM doxorubicin
  differential viability (reversal): -7.24% (inactive)
[5]; [8]
  viability: 34.2%
[5]; [9]
  viability: 26.9%
[6]
  inhibition: -3.47% (inactive)
[7]
  inhibition: -3.65% (inactive)

## Cc1c(NC(=O)c2ccc(=O)oc2)c(=O)n(-c2ccccc2)n1C
[1]
  viability: 96.5%
[2]
  Her2 level: 89% (inactive)
[3]
  viability: 96.5% (inactive)
[4]
  viability: 90.9% (inactive)
[5]; H69AR cells + 2 uM doxorubicin
  differential viability (reversal): -18.7% (inactive)
[5]; [8]
  viability: 67.2%
[5]; [9]
  viability: 48.5%
[6]
  inhibition: -4.8% (inactive)
[7]
  inhibition: -0.32% (inactive)
